Assay results taken from ChEMBL document CHEMBL3091364, “Benzyloxybenzylammonium chlorides: Simple amine salts that display anticonvulsant activity” (Bioorg Med Chem, 2013).

Experiments:
[1] = biological target: T1, D(4) dopamine receptor (Homo sapiens) (UniProt P21917); assay: Inhibition of dopaminergic D4 receptor (unknown origin) at 10 uM relative to control
T1 sequence (whole entry): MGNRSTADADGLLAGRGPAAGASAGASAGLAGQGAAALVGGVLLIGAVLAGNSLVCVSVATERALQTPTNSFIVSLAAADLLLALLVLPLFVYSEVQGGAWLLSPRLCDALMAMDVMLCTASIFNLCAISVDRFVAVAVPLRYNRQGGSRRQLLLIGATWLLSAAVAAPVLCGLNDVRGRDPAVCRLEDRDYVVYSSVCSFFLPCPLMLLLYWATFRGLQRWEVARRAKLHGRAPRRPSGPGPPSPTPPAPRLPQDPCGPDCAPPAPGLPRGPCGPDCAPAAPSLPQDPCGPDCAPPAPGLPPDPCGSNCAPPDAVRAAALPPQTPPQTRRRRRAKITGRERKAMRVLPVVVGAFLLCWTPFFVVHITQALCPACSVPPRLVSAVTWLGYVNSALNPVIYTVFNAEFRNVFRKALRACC

[2] = biological target: T2, Alpha-2A adrenergic receptor (Homo sapiens) (UniProt P08913); assay: Inhibition of adrenergic alpha-2A receptor (unknown origin) at 10 uM relative to control
T2 sequence (whole entry): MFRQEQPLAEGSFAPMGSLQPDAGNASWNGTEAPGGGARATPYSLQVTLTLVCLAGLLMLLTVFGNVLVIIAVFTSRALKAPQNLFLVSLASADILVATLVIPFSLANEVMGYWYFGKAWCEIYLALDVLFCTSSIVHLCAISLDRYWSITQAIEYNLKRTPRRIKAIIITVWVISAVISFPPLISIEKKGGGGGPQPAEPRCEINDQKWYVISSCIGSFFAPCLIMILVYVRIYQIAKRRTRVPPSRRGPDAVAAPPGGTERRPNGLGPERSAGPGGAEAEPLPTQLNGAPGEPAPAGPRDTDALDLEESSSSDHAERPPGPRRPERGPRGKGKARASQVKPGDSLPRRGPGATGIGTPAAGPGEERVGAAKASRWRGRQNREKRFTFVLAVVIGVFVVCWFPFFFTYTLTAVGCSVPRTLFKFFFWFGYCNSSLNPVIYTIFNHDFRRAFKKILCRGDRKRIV

[3] = biological target: Sodium-dependent serotonin transporter (Homo sapiens) (UniProt P31645); assay: Inhibition of SERT (unknown origin) at 10 uM relative to control
Chain of Sodium-dependent serotonin transporter (Homo sapiens) (P31645 whole entry, looked up): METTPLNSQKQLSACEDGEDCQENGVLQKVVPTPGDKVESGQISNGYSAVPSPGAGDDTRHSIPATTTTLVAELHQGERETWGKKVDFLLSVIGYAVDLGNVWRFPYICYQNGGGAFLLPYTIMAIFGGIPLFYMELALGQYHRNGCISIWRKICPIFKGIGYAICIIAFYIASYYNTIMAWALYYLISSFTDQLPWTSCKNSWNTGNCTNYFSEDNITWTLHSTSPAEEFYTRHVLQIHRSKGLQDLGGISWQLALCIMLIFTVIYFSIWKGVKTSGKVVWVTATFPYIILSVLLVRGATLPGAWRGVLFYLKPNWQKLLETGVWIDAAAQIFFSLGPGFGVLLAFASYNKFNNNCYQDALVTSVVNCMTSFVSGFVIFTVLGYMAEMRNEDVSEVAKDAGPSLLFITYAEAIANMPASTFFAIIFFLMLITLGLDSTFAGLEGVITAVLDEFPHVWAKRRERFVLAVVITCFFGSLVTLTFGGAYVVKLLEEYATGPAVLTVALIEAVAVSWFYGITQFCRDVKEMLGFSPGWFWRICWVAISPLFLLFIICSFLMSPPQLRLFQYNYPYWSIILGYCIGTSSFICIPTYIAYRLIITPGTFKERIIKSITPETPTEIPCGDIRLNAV

[4] = biological target: Translocator protein (Homo sapiens) (UniProt P30536); assay: Inhibition of PBR (unknown origin) at 10 uM relative to control
Chain of Translocator protein (Homo sapiens) (P30536 whole entry): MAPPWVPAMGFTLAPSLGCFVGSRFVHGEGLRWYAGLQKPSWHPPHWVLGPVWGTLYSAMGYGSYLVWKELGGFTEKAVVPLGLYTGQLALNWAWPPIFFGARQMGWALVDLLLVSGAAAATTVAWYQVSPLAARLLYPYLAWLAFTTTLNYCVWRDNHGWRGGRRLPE

[5] = biological target: T3, Alpha-1B adrenergic receptor (Homo sapiens) (UniProt P35368); assay: Inhibition of adrenergic alpha-1B receptor (unknown origin) at 10 uM relative to control
T3 sequence (whole entry): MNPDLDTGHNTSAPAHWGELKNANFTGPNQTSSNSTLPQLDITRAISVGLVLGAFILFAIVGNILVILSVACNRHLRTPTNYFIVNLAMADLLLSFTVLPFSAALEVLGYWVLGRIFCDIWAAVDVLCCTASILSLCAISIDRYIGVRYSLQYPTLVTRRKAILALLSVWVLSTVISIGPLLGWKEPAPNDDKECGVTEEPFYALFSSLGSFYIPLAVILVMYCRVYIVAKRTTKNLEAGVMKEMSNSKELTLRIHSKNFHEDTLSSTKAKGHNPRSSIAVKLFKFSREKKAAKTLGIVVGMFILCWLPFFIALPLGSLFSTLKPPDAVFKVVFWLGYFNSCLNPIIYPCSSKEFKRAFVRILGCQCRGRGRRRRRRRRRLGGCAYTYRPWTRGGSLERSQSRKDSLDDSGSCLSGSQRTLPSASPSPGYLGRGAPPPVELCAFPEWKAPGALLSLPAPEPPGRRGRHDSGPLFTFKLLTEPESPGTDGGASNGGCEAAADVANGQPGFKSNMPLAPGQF

[6] = biological target: T4, Muscarinic acetylcholine receptor M4 (Homo sapiens) (UniProt P08173); assay: Inhibition of muscarinergic M4 receptor (unknown origin) at 10 uM relative to control
T4 sequence (whole entry): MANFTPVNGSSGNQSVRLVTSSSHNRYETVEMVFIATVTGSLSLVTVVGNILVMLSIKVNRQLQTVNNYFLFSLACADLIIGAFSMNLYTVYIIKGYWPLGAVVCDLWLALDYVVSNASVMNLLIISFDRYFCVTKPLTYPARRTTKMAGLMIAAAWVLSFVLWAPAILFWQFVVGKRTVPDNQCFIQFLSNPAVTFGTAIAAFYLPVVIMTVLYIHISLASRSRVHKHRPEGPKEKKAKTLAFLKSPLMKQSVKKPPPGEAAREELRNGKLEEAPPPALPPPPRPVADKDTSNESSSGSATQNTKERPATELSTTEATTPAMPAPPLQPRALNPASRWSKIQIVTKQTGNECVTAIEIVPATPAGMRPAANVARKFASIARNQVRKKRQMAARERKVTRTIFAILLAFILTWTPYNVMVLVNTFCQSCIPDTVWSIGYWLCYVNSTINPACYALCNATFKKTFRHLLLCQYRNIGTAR

[7] = biological target: Kappa-type opioid receptor (Homo sapiens) (UniProt P41145); assay: Inhibition of kappa opioid receptor (unknown origin) at 10 uM relative to control
Chain of Kappa-type opioid receptor (Homo sapiens) (P41145 whole entry): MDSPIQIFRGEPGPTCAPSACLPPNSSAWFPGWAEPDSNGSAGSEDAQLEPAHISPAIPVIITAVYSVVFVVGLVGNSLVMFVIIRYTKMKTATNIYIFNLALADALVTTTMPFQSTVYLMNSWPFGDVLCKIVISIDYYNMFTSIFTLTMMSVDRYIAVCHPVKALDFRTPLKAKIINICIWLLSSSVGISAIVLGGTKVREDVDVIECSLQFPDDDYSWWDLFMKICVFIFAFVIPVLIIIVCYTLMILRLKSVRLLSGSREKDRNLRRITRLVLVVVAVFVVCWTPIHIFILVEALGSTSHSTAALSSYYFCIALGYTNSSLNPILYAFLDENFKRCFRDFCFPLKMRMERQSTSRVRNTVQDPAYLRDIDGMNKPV

[8] = biological target: Beta-3 adrenergic receptor (Homo sapiens) (UniProt P13945); assay: Inhibition of adrenergic beta-3 receptor (unknown origin) at 10 uM relative to control
Chain of Beta-3 adrenergic receptor (Homo sapiens) (P13945 whole entry, looked up): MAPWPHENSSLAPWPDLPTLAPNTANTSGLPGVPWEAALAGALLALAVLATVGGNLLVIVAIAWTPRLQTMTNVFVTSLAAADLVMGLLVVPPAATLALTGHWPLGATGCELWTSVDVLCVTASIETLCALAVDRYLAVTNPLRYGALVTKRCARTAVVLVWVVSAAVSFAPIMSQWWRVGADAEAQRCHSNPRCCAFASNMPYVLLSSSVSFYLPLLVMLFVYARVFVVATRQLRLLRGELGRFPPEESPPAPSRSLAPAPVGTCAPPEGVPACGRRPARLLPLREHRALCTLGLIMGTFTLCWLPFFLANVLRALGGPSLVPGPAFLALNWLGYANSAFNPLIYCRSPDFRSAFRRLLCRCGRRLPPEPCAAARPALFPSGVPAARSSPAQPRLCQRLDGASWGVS

[9] = Toxicity in po dosed albino Sprague-Dawley rat assessed as behavioral changes measured at 0.25 to 4 hrs; assay type: organism-based; settings: in vivo
Method in brief: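 Male albino Sprague-Dawley rats given compound intraperitoneally or orally (NINDS ASP); neurological impairment judged from behavioral toxicity effects. Preset screening doses (e.g., 30 mg/kg); for adequately active compounds, TD50 (mg/kg, 95% confidence intervals) derived from dose–effect data at time of peak effect.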

Homo sapiens = species: Homo sapiens; assay: Inhibition of sigma-2 receptor (unknown origin) at 10 uM relative to control

SMILES	inhibition [1] [%]	inhibition [2] [%]	inhibition [3] [%]	inhibition [4] [%]	inhibition [5] [%]	inhibition [6] [%]	inhibition [7] [%]	inhibition [8] [%]	inhibition (Homo sapiens) [%]	TD50 [9] [mg/kg]
Cl.NCc1ccc(OCc2ccccc2OC(F)(F)F)cc1	94.6	59.2	31.4	4.7	-2.4	1.6	6.6	26.8	89.8	> 30
Cl.NCc1ccc(OCc2ccccc2)cc1	27.4	47.3	49.1	11.8	0.5		6	11.3	56.6	> 30
Cl.NCc1ccc(OCc2cccc(OC(F)(F)F)c2)cc1	22.1	47	55.7	3.6	-3.8	4.3	9.8	13.6	87.5	> 30
Cl.NCc1ccc(OCc2cccc(Cl)c2)cc1	79.4	74	76.5	50	11.4	0.2	13.9	16.9	80.5	> 30
Cl.NCc1ccc(OCc2ccc(F)cc2)cc1	19.5	55.4	71.3	-2.3		10.4	14.2	5	67.6	> 30
Cl.NCc1ccc(OCc2ccc(Cl)cc2)cc1	24.7	65.9	53.8	12		3.5	16.6	-3.4	79.2	> 30

Continued, in another order:

inhibition [1] [%]	inhibition [2] [%]	inhibition [3] [%]	inhibition [4] [%]	inhibition [5] [%]	inhibition [6] [%]	inhibition [7] [%]	inhibition [8] [%]	inhibition (Homo sapiens) [%]	SMILES	TD50 [9] [mg/kg]
-0.2	48.2	10.6	5.6	4.1	-4.7	2.6	17.5	86.4	Cl.NCc1ccc(OCc2ccc(OC(F)(F)F)cc2)cc1	> 30
9.9	57.2	83.4	15.2	24.8		1.3	9.3	58.4	Cl.NCc1ccc(OCc2cccc(F)c2)cc1	> 30
44	39	34.4	26.8	13.6	-9	3.6	10.2	71.6	Cl.NCc1ccc(OCc2ccccc2F)cc1	> 30
